Source: ChEMBL document CHEMBL1135613, “Soluble tetraarylporphyrin-platinum conjugates as cytotoxic and phototoxic antitumor agents” (J Med Chem, 2002)

Columns and labels:
Type in all cases: cell-based
Conditions in all cases: human
TCC-SUP [1] = assay: Cytotoxicity of compound in dark was determined at 1 uM in TCC-SUP transitional bladder cancer cells; No statistically significant cytotoxicity
TCC-SUP [2] = assay: Cytotoxicity of compound was determined from treated to that of control TCC-SUP cells
Procedure, shortened: (§1)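 Kinetic (multiple-point) chemosensitivity assay: TCC-SUP cells (passage 56) seeded in microplates, drug added after 48 h at 1, 5 and 10 µM from 10 mM stocks, 0.1% (v/v) final solvent. Medium left unchanged; growth followed by absorbance at 578 nm up to 144 h. T/C corr. = (T−C0)/(C−C0)×100; cytocidal effect = (C0−T)/C0×100 when T<C0.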

TCC-SUP [3] = assay: Cytotoxicity of compound in light was determined at 1 uM in TCC-SUP transitional bladder cancer cells; Marked light-induced toxicity
TCC-SUP [4] = assay: Cytotoxicity of compound in dark was determined at 10 uM in TCC-SUP transitional bladder cancer cells; No statistically significant cytotoxicity
TCC-SUP [5] = assay: Photoxicity of compound in light was determined at 1 uM in TCC-SUP transitional bladder cancer cells; Marked light-induced toxicity
TCC-SUP [6] = assay: Cytotoxicity of compound in dark was determined at 5 uM in TCC-SUP transitional bladder cancer cells; No statistically significant cytotoxicity
TCC-SUP [7] = assay: Cytotoxicity of compound was determined from treated to that of control on the proliferation of TCC-SUP cells at 1 uM; procedure, shortened: as §1
TCC-SUP [8] = assay: Cytocidal of compound was determined from 10 uM in TCC-SUP cells incubated for 144 hr; procedure, shortened: as §1
TCC-SUP [9] = assay: Cytotoxicity of compound was determined from treated to that of control on the proliferation of TCC-SUP cells at 5 uM; procedure, shortened: as §1

Q: How did the Cytotoxicity (TCC-SUP [1]) turn out when `COCCOCCOc1ccc(-c2c3nc(c(-c4ccc(OCCOCCOC)cc4)c4ccc([nH]4)c(-c4ccc(OC(C(=O)O)C(=O)O)cc4)c4nc(c(-c5ccc(OCCOCCOC)cc5)c5ccc2[nH]5)C=C4)C=C3)cc1` was run?
A: No effect

Q: And the T/C corr (TCC-SUP [2])?
A: 37%

Q: And the Cytotoxicity (TCC-SUP [3])?
A: Marked light-induced toxicity

Q: How did the Cytotoxicity (TCC-SUP [4]) turn out when `COCCOCCOCCOCCOCCOCCOCCOCCOCCOCCOCCOCCOCCOCCOCCOCCOCCOc1ccc(-c2c3nc(c(-c4ccc(OCCOCCOCCOCCOCCOCCOCCOCCOCCOCCOCCOCCOCCOCCOCCOCCOCCOC)cc4)c4ccc([nH]4)c(-c4ccc(OC(C(=O)O)C(=O)O)cc4)c4nc(c(-c5ccc(OCCOCCOCCOCCOCCOCCOCCOCCOCCOCCOCCOCCOCCOCCOCCOCCOCCOC)cc5)c5ccc2[nH]5)C=C4)C=C3)cc1` was run?
A: No effect

Q: How did the T/C corr (TCC-SUP [2]) turn out when `COCCOCCOCCOc1ccc(-c2c3nc(c(-c4ccc(OCCOCCOCCOC)cc4)c4ccc([nH]4)c(-c4ccc(OC(C(=O)O)C(=O)O)cc4)c4nc(c(-c5ccc(OCCOCCOCCOC)cc5)c5ccc2[nH]5)C=C4)C=C3)cc1` was run?
A: 37%

Q: And the Cytotoxicity (TCC-SUP [5])?
A: Marked light-induced toxicity

Q: What about the Cytotoxicity (TCC-SUP [6]) of the same compound?
A: No effect

Q: How did the T/C corr (TCC-SUP [7]) turn out when “Diammine[2-(4-{10,15,20-tris[4-(1,4,7,10-tetraoxaundecyl)phenyl]porphyrin-5-yl}phenoxy)malonato]platinum-(II)” was run?
A: 26.2%

Q: What about the Cytocidal effect (TCC-SUP [8]) of the same compound?
A: 17.1%

Q: What about the T/C corr (TCC-SUP [9]) of the same compound?
A: 2.8%
